# Laboratory results as given in ChEMBL document CHEMBL1649451, “In vivo selection of reduced susceptibility to carbapenems in Acinetobacter baumannii related to ISAba1-mediated overexpression of the natural bla(OXA-66) oxacillinase gene” (2009).
# How the values were obtained:
# Format in all cases: functional
# Acinetobacter baumannii [1] = test: Antimicrobial activity against carbapenem-resistant Acinetobacter baumannii isolate A2 by Etest method
# How it was run: (§1)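 Etest strips on Mueller-Hinton agar, incubated at 37°C; MIC read from strip for clinical A. baumannii isolates A1 and A2 (clonally related, genotyped by ApaI PFGE).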
# Acinetobacter baumannii [2] = test: Antimicrobial activity against carbapenem-susceptible Acinetobacter baumannii isolate A1 by Etest method; how it was run: as §1
# Acinetobacter baumannii [3] = test: Antimicrobial activity against bla OXA-66 gene-deficient Acinetobacter baumannii isolate A2 by Etest method; how it was run: as §1
Compound,MIC (Acinetobacter baumannii [1]) [µg/mL],MIC (Acinetobacter baumannii [2]) [µg/mL],MIC (Acinetobacter baumannii [3]) [µg/mL]
CO[C@H]1/C=C/O[C@@]2(C)Oc3c(C)c(O)c4c(O)c(c(/C=N/N5CCN(C)CC5)c(O)c4c3C2=O)NC(=O)/C(C)=C\C=C\[C@H](C)[C@H](O)[C@@H](C)[C@@H](O)[C@@H](C)[C@H](OC(C)=O)[C@@H]1C [RIFAMPIN],8,8,128
C[C@@H](O)[C@H]1C(=O)N2C(C(=O)O)=C(SCCNC=N)C[C@H]12 [IMIPENEM ANHYDROUS],4,2,0.5
CC(C)(O/N=C(\C(=O)N[C@@H]1C(=O)N2C(C(=O)[O-])=C(C[n+]3ccccc3)CS[C@H]12)c1csc(N)n1)C(=O)O [CEFTAZIDIME],128,128,128
C[C@@H](O)[C@H]1C(=O)N2C(C(=O)O)=C(S[C@@H]3CN[C@H](C(=O)N(C)C)C3)[C@H](C)[C@H]12 [MEROPENEM],6,3,0.5
